According to ChEMBL document CHEMBL1124668, “Solid-phase synthesis of 16 potent (selective and nonselective) in vivo antagonists of oxytocin” (J Med Chem, 1989):
Starred links: 1 amine or outer side, 2 acyl side, 3 side chain; linkers in the order of their positions; H or OH if unused. Positions of bridges follow the written chain, without caps; N, C: chain ends. Non-standard residues stand in square brackets, D forms with d. Residues, ends and D or L forms follow the SMILES beside them. X1 = O=C(CC1(S[*:2])CCCCC1)[*:1]; Orn = NCCC[C@H](N)C(=O)O

Assays:
Rattus norvegicus [1] = assay: (§1) Antivasopressor activity in vivo in phenoxybenzamine pre-treated rats.; type: functional, organism-based; conditions: read-out: pA2 (converted)
Summary of the method: (§2)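 Rats pretreated with phenoxybenzamine, under urethane anesthesia; antagonist given iv; agonist USP Posterior Pituitary Reference Standard; read-out is pressor response. Effective dose (nmol/kg) is the dose that cuts the response to 2X units of agonist to that of 1X unit, interpolated semilogarithmically from bracketing doses. pA2 assumes a 67 mL/kg distribution volume. SEM is given where there are ≥4 independent estimates.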

Rattus norvegicus [2] = assay: Antioxytocic potencies (change in interuterine pressure) in vivo in estrogen pre-treated rats.; type: functional, organism-based; conditions: read-out: pA2 (converted)
Summary of the method: (§3)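 Rats pretreated with estrogen, under urethane anesthesia; antagonist given iv; read-out is change in integrated intrauterine pressure; agonist synthetic oxytocin. Effective dose (nmol/kg) is the dose that cuts the response to 2X units of agonist to the response to 1X unit, interpolated on a semilog scale from doses above and below it. pA2 is derived assuming a 67 mL/kg distribution volume.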

Rattus norvegicus [3] = species: Rattus norvegicus; assay: Antioxytoxic activity in vitro in isolated uteri from estrogen pretreated rats suspended in Mg supplemented Dyke-Hastings solution.; type: functional; conditions: read-out: pA2 (converted)
Summary of the method: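 Isolated rat uterus in bath medium with Mg2+; agonist USP Posterior Pituitary Reference Standard. pA2 is the −log of the effective molar antagonist concentration that reduces the response to a dose of agonist to the response to half that dose. It is interpolated semilogarithmically from concentrations above and below it. SEM is given where there are ≥4 independent estimates.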

Rattus norvegicus [4] = species: Rattus norvegicus; assay: Antioxytoxic activity in vitro in isolated uteri from estrogen pretreated rats suspended in Mg-free Dyke-Hastings solution.; conditions: read-out: pA2 (converted)
Rattus norvegicus [5] = assay: as §1; type: functional; summary of the method: as §2
Rattus norvegicus [6] = assay: In vivo inhibition of estrogen induced changes in interuterine pressure in rats.; type: functional; summary of the method: as §3
Rattus norvegicus [7] = assay: Antiantidiuretic activity in vivo in hydrated rats under ethanol anaesthesia.; type: functional, organism-based; conditions: Urine, read-out: pA2 (converted)
Summary of the method: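 Hydrated rats under ethanol anaesthesia; antagonist given iv against the USP Posterior Pituitary Reference Standard as agonist. Effective dose (nmol/kg) is the dose that cuts the response to 2x units of agonist to equal the response to 1x unit. It is estimated by interpolation on a semilog scale between doses above and below it. pA2 assumes a volume of distribution of 67 mL/kg. Where SEM is given, n ≥4 estimates.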

Row | Compound | Kb (Rattus norvegicus [1]) [nM] | Kb (Rattus norvegicus [2]) [nM] | Kb (Rattus norvegicus [3]) [nM] | Kb (Rattus norvegicus [4]) [nM] | ED (Rattus norvegicus [5]) [nM/kg] | ED (Rattus norvegicus [6]) [nM/kg] | Kb (Rattus norvegicus [7]) [nM]
1 | CC[C@H](C)[C@@H]1NC(=O)[C@H](Cc2ccc(OC)cc2)NC(=O)CC2(CCCCC2)SSC[C@@H](C(=O)N2CCC[C@H]2C(=O)N[C@@H](CCCN)C(=O)N[C@@H](C)C(N)=O)NC(=O)[C@H](CC(N)=O)NC(=O)[C@H]([C@@H](C)O)NC1=O [listing 1 of 2 here] | 112 | 34.7 | 6.31 | 24 | – | – | –
2 | CC[C@H](C)[C@@H]1NC(=O)[C@H](Cc2ccc(OC)cc2)NC(=O)CC2(CCCCC2)SSC[C@@H](C(=O)N2CCC[C@H]2C(=O)N[C@@H](CCCN)C(=O)N[C@@H](C)C(N)=O)NC(=O)[C@H](CC(N)=O)NC(=O)[C@H]([C@@H](C)O)NC1=O [listing 2 of 2 here] | – | – | – | – | 8.1 | 2.4 | –
3 | CC[C@H](C)[C@@H]1NC(=O)[C@@H](Cc2ccccc2)NC(=O)CC2(CCCCC2)SSC[C@@H](C(=O)N2CCC[C@H]2C(=O)N[C@@H](CCCN=C(N)N)C(=O)NCC(N)=O)NC(=O)[C@H](CC(N)=O)NC(=O)[C@H](C(C)C)NC1=O | 229 | 34.7 | 5.62 | 12.9 | – | – | 617
4 | CC[C@H](C)[C@@H]1NC(=O)[C@@H](Cc2ccc(OC)cc2)NC(=O)CC2(CCCCC2)SSC[C@@H](C(=O)N2CCC[C@H]2C(=O)N[C@@H](CCCN=C(N)N)C(=O)NCC(N)=O)NC(=O)[C@H](CC(N)=O)NC(=O)[C@H](C(C)C)NC1=O | 15.1 | 33.1 | 5.62 | 22.4 | – | – | 132
5 | CC[C@H](C)[C@@H]1NC(=O)[C@H](Cc2ccc(OC)cc2)NC(=O)CC2(CCCCC2)SSC[C@@H](C(=O)N2CCC[C@H]2C(=O)N[C@@H](CCCN)C(=O)N[C@@H](CCCN=C(N)N)C(N)=O)NC(=O)[C@H](CC(N)=O)NC(=O)[C@H]([C@@H](C)O)NC1=O [listing 1 of 2 here] | 11 | 28.8 | 5.5 | 20.4 | – | – | –
6 | CC[C@H](C)[C@@H]1NC(=O)[C@H](Cc2ccc(OC)cc2)NC(=O)CC2(CCCCC2)SSC[C@@H](C(=O)N2CCC[C@H]2C(=O)N[C@@H](CCCN)C(=O)N[C@@H](CCCN=C(N)N)C(N)=O)NC(=O)[C@H](CC(N)=O)NC(=O)[C@H]([C@@H](C)O)NC1=O [listing 2 of 2 here] | – | – | – | – | 0.76 | 2.3 | –
7 | CCOc1ccc(C[C@H]2NC(=O)CC3(CCCCC3)SSC[C@@H](C(=O)N3CCC[C@H]3C(=O)N[C@@H](CCCNC(N)=O)C(=O)NCC(N)=O)NC(=O)[C@H](CC(N)=O)NC(=O)[C@H](C(C)C)NC(=O)[C@H](Cc3ccccc3)NC2=O)cc1 | 11.7 | 25.7 | 14.8 | 2.45 | – | – | 309
8 | COc1ccc(C[C@H]2NC(=O)CC3(CCCCC3)SSC[C@@H](C(=O)N3CCC[C@H]3C(=O)N[C@@H](CCCN=C(N)N)C(=O)NCC(N)=O)NC(=O)[C@H](CC(N)=O)NC(=O)[C@H](CCC(N)=O)NC(=O)[C@H](Cc3ccccc3)NC2=O)cc1 | 5.37 | 33.9 | 4.79 | 13.5 | – | – | 105
9 | COc1ccc(C[C@@H]2NC(=O)CC3(CCCCC3)SSC[C@@H](C(=O)N3CCC[C@H]3C(=O)N[C@@H](CCCN=C(N)N)C(=O)NCC(N)=O)NC(=O)[C@H](CC(N)=O)NC(=O)[C@H](CCC(N)=O)NC(=O)[C@H](Cc3ccccc3)NC2=O)cc1 | – | – | – | – | 0.16 | 17 | –
10 | COc1ccc(C[C@H]2NC(=O)CC3(CCCCC3)SSC[C@@H](C(=O)N3CCC[C@H]3C(=O)N[C@@H](CCCN=C(N)N)C(=O)NCC(N)=O)NC(=O)[C@H](CC(N)=O)NC(=O)[C@H](C(C)C)NC(=O)[C@H](Cc3ccccc3)NC2=O)cc1 | 3.31 | 26.9 | 14.8 | 11 | – | – | 17
11 | COc1ccc(C[C@H]2NC(=O)CC3(CCCCC3)SSC[C@@H](C(=O)N3CC=C[C@H]3C(=O)N[C@@H](CCCN=C(N)N)C(=O)NCC(N)=O)NC(=O)[C@H](CC(N)=O)NC(=O)[C@H](C(C)C)NC(=O)[C@H](Cc3ccccc3)NC2=O)cc1 | 8.32 | – | 110 | 13.2 | – | – | 24.5
12 | COc1ccc(C[C@@H]2NC(=O)CC3(CCCCC3)SSC[C@@H](C(=O)N3CCC[C@H]3C(=O)N[C@@H](CCCN=C(N)N)C(=O)NCC(N)=O)NC(=O)[C@H](CC(N)=O)NC(=O)[C@H](C(C)C)NC(=O)[C@H](Cc3ccccc3)NC2=O)cc1 | – | 115 | 13.5 | 4.37 | – | – | 44.7
13 | CC[C@H](C)[C@@H]1NC(=O)[C@H](Cc2ccc(OC)cc2)NC(=O)CC2(CCCCC2)SSC[C@@H](C(=O)N2CCC[C@H]2C(=O)N[C@@H](CCCN)C(=O)NCC(N)=O)NC(=O)[C@H](CC(N)=O)NC(=O)[C@H](CCC(N)=O)NC1=O (Y(Me)IQNCP[Orn]G-NH2; linker N-5 via X1) | 11 | 42.7 | 13.2 | 3.02 | – | – | –
14 | CC[C@H](C)[C@@H]1NC(=O)[C@H](Cc2ccc(OC)cc2)NC(=O)CC2(CCCCC2)SSC[C@@H](C(=O)N2CCC[C@H]2C(=O)N[C@@H](CCCN)C(=O)N[C@@H](CC(C)C)C(N)=O)NC(=O)[C@H](CC(N)=O)NC(=O)[C@H]([C@@H](C)O)NC1=O (Y(Me)ITNCP[Orn]L-NH2; linker N-5 via X1) | 407 | 26.9 | 3.47 | 16.6 | – | – | –
15 | CC[C@H](C)[C@@H]1NC(=O)[C@H](Cc2ccc(OC)cc2)NC(=O)CC2(CCCCC2)SSC[C@@H](C(=O)N2CCC[C@H]2C(=O)N[C@@H](CCCN)C(=O)N[C@@H](Cc2ccc(O)cc2)C(N)=O)NC(=O)[C@H](CC(N)=O)NC(=O)[C@H]([C@@H](C)O)NC1=O (Y(Me)ITNCP[Orn]Y-NH2; linker N-5 via X1) | 95.5 | 14.8 | 5.25 | 23.4 | – | – | –
16 | CCOc1ccc(C[C@H]2NC(=O)CC3(CCCCC3)SSC[C@@H](C(=O)N3CCC[C@H]3C(=O)N[C@@H](CCCN=C(N)N)C(=O)NCC(N)=O)NC(=O)[C@H](CC(N)=O)NC(=O)[C@H](C(C)C)NC(=O)[C@H](Cc3ccccc3)NC2=O)cc1 ([dY](Et)FVNCPRG-NH2; linker N-5 via X1) | 6.03 | 33.9 | – | – | – | – | 15.5
17 | CC[C@H](C)[C@@H]1NC(=O)C(Cc2ccc(OC)cc2)NC(=O)CC2(CCCCC2)SSC[C@@H](C(=O)N2CCC[C@H]2C(=O)N[C@@H](CCCN=C(N)N)C(=O)NCC(N)=O)NC(=O)[C@H](CC(N)=O)NC(=O)[C@H](CCC(N)=O)NC1=O (stereo in doubt) | 8.32 | 15.8 | 3.24 | 1.91 | – | – | –
18 | CC[C@H](C)[C@@H]1NC(=O)C(Cc2ccc(OC)cc2)NC(=O)CC(C)(C)SSC[C@@H](C(=O)N2CCC[C@H]2C(=O)N[C@@H](CCCN=C(N)N)C(=O)NCC(N)=O)NC(=O)[C@H](CC(N)=O)NC(=O)[C@H](C(C)C)NC1=O (stereo in doubt) | 3.47 | 26.9 | 7.76 | 17.8 | – | – | –
19 | CC[C@H](C)[C@@H]1NC(=O)C(Cc2ccc(OC)cc2)NC(=O)CC(C)(C)SSC[C@@H](C(=O)N2CCC[C@H]2C(=O)N[C@@H](CCCN=C(N)N)C(=O)NCC(N)=O)NC(=O)[C@H](CC(N)=O)NC(=O)[C@H](CCC(N)=O)NC1=O (stereo in doubt) | 3.55 | 24.5 | 1.95 | 0.759 | – | – | –
20 | CC[C@H](C)[C@@H]1NC(=O)C(Cc2ccc(OC)cc2)NC(=O)CC2(CCCCC2)SSC[C@@H](C(=O)N2CCC[C@H]2C(=O)N[C@@H](CCCCN)C(=O)NCC(N)=O)NC(=O)[C@H](CC(N)=O)NC(=O)[C@H](CCC(N)=O)NC1=O (stereo in doubt) | 20.9 | 58.9 | 15.5 | 23.4 | – | – | –
